The nature of data set [1]: Hydrolysis rate constant of the compound. The class given is ADME.
Data set [2] relates to 41M. The experiment in a line: Concentration required to inhibit growth of the human ovarian cancer 41M cells by 50% after 96h exposure. The class given is functional, cell-based.
In data set [3] the test system is CH1. Description: Concentration required to inhibit growth of the human ovarian cancer CH1 cells by 50% after 96h exposure. Type of data set: functional, cell-based.
For data set [4], the system named is A2780. The experiment in a line: Concentration required to inhibit growth of the human ovarian cancer A2780 cells by 50% after 96h exposure. The class given is functional, cell-based.
Data set [5] in a line: Solubility in water by sequential addition. Type of data set: physicochemical. An outline of the steps:
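Water was added to the compound in sequential portions, with 15 min agitation after each addition. Solubility was taken as the point at which the solution was no longer clear.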

Data set [6] can be described thus: Acid dissociation constant pKa1. The class given is physicochemical. An outline of the steps: (§1)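 Potentiometric titration of 10^-3 M solutions of trans-[Pt(OH)₂(L)(L')], made from the corresponding dinitrato compounds, with standardized NaOH (9.5×10^-4 M); pKa values were taken from the pH titration curves.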
A short description of data set [7]: Acid dissociation constant pKa2. Type of data set: physicochemical. Summed up: as §1
Data set [8] relates to CH1. Description: Resistance factor was determined as ratio of resistance to that of sensitivity of CH1 cells after 96h exposure to compound. The conditions noted are these: Homo sapiens. Type of data set: functional, cell-based.
For data set [9], the system named is 41M. The experiment in a line: Resistance factor was determined as ratio of resistance to that of sensitivity of 41M cells after 96h exposure to compound. The class given is functional, cell-based. The conditions noted are these: Homo sapiens.
Data set [10] concerns A2780. Description: Resistance factor was determined as ratio of resistance to that of sensitivity of A2780 cells after 96h exposure to compound. Type of data set: functional, cell-based. As to conditions: Homo sapiens.

Bounds are passed on as bounds.

As for [PtCl(dien)], in [1], the k1 amounted to 0.000065 s⁻¹.
Same read-out and setting: under TRANSPLATIN stands 0.00019 s⁻¹.
Broadly, the IC50 is the concentration needed to halve the response being measured. A higher IC50 goes with a need for much substance. What is called pKa is the pH at which an ionisable group is half protonated. Low readings indicate a stronger acid or weaker base, high ones a weaker acid or stronger base. Turning to “trans-[Pt(OAc)2(NH3)(iquin)] [listing 1 of 2 here]”, the figures for the IC50 in the data set on 41M [2], with CH1 [3] and with A2780 [4] were 22 µM, 20 µM and 13 µM, respectively. For the same substance, the S in data set [5] is 5.2 mg/mL. Besides, the figures for the pKa in [6] and in data set [7] were 3.78 and 6.92, respectively. The substance also had a k1 in data set [1] of 7.4e-07 s⁻¹.
For the substance “trans-[Pt(OAc)2(NH3)(quin)] [listing 1 of 2 here]”, the RF in the data set with CH1 [8] was 0.48; in the data set with 41M [9] it was 1; in the data set with A2780 [10], 1.46.
Taken in the same sequence, the figures for “trans-[Pt(OAc)2(NH3)(iquin)] [listing 2 of 2 here]” were 0.37, 0.26 and 1.69.
On to CARBOPLATIN, for which, in data set [1], the k1 was less than 1e-08 s⁻¹.
In the case of “trans-[Pt(OAc)2(py)2] [listing 1 of 2 here]”, the figures for the IC50 in the data set on 41M [2], in the data set on CH1 [3] and in the data set with A2780 [4] were 14 µM, 19 µM and 12.8 µM, respectively. Moreover, in [5], the S was found to be 15 mg/mL. The same substance yielded a k1 in data set [1] of 3.2e-07 s⁻¹.
Substance trans-[Pt(OAc)2(NH3)2] gave a S in data set [5] of 21 mg/mL. This substance registered a pKa in data set [7] of 7.08.
Regarding “trans-[Pt(OAc)2(py)2] [listing 2 of 2 here]”, the values for the RF with CH1 [8], in the data set with 41M [9] and in the data set on A2780 [10] were 0.22, 0.32 and 0.9, respectively.
CISPLATIN [listing 1 of 2 here] had an IC50 in the data set with 41M [2] of 1.4 µM. The substance further came in with a k1 in data set [1] of 0.0000518 s⁻¹.
For the substance CISPLATIN [listing 2 of 2 here], the results for the RF in the data set on CH1 [8] and with 41M [9] were 6.7 and 6.1, respectively.
“trans-[Pt(OAc)2(NH3)(quin)] [listing 2 of 2 here]”: the figures for the IC50 in the data set with 41M [2], with CH1 [3] and with A2780 [4] were 22 µM, 17 µM and 13 µM, respectively. This substance also showed a S in data set [5] of 1.6 mg/mL. The substance also registered a k1 in data set [1] of 3.7e-07 s⁻¹.

These data come from ChEMBL document CHEMBL1143654, “Enhancement of aqueous solubility and stability employing a trans acetate axis in trans planar amine platinum compounds while maintaining the biological profile” (J Med Chem, 2005).
